According to ChEMBL document CHEMBL4715714, “Design, synthesis and biological evaluation of thiosemicarbazones, hydrazinobenzothiazoles and arylhydrazones as anticancer agents with a potential to overcome multidrug resistance” (Eur J Med Chem, 2016):

What follows are compounds tested on MES-SA (assay: Cytotoxicity against human MES-SA cells transfected with mCherry fluorescent protein assessed as inhibition of cell proliferation incubated for 72 hrs by fluorescent assay). Details: Homo sapiens, MES-SA, 72 h; read-out: IC50.
Format: functional, cell-based
In short: (§1)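 MES-SA and MES-SA/Dx5 cells were made to stably express mCherry by lentiviral transduction. Cells were seeded at 5000 (96-well) or 2500 (384-well) per well, allowed to attach 24 h, then treated with compound dilutions for 72 h. Viability was read as fluorescence, excitation 585 nm, emission 610 nm.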
With `COc1ccc(O)c(/C=N/Nc2nc3ccccc3s2)c1` the IC50 was 14.9 µM. With `Oc1ccccc1/C=N/NC(=S)Nc1cccc(C(F)(F)F)c1` the IC50 was 5.07 µM. `C/C(=N\NC(=S)Nc1ccccc1C(F)(F)F)c1ccccn1` gave an IC50 of 0.033 µM. In the case of `C/C(=N\NC(=S)Nc1ccc(C)cc1)c1ccccc1O`, the IC50 is reported as 10.9 µM. With `C/C(=N\NC(=S)Nc1cccc(C(F)(F)F)c1)c1ccccn1` the IC50 was 9.59 µM. `C/C(=N\Nc1ccccn1)c1ccccn1` gave an IC50 of 0.102 µM. For `C(=N\Nc1ccccn1)/c1ccc2ccccc2n1`, the IC50 was 0.82 µM. `O=[N+]([O-])c1ccc(O)c(/C=N/Nc2nc3ccccc3s2)c1` gave an IC50 of 4.07 µM. `COc1ccc(NC(=S)N/N=C/c2cccc(C)n2)cc1` showed an IC50 of 4.72 µM.

Same assay, conditions: Homo sapiens, MES-SA, 72 h; read-out: pIC50 (converted)
Compound `COc1ccc(O)c(/C=N/Nc2nc3ccccc3s2)c1` has an IC50 of 13.2 µM. Compound `C/C(=N\NC(=S)Nc1ccccc1C(F)(F)F)c1ccccn1` has an IC50 of 0.0324 µM. `C/C(=N\NC(=S)Nc1ccc(C)cc1)c1ccccc1O` showed an IC50 of 9.77 µM. With `C/C(=N\NC(=S)Nc1cccc(C(F)(F)F)c1)c1ccccn1` the IC50 was 9.55 µM. `C/C(=N\Nc1ccccn1)c1ccccn1` showed an IC50 of 0.0776 µM. With `C(=N\Nc1ccccn1)/c1ccc2ccccc2n1` the IC50 was 0.776 µM. With `O=[N+]([O-])c1ccc(O)c(/C=N/Nc2nc3ccccc3s2)c1` the IC50 was 3.8 µM. `COc1ccc(NC(=S)N/N=C/c2cccc(C)n2)cc1` showed an IC50 of 4.68 µM.

The compounds below were run on MES-SA/Dx5 (assay: Cytotoxicity against human MES-SA/DX5 cells transfected with mCherry fluorescent protein assessed as inhibition of cell proliferation incubated for 72 hrs by fluorescent assay). Details: Homo sapiens, MES-SA/Dx5, 72 h; read-out: IC50.
Format: functional, cell-based
In short: as §1
For `COc1ccc(O)c(/C=N/Nc2nc3ccccc3s2)c1`, the IC50 was 11.6 µM. For `Oc1ccccc1/C=N/NC(=S)Nc1cccc(C(F)(F)F)c1`, the IC50 was 4.08 µM. `C/C(=N\NC(=S)Nc1ccccc1C(F)(F)F)c1ccccn1` showed an IC50 of 0.161 µM. `C/C(=N\NC(=S)Nc1ccc(C)cc1)c1ccccc1O` gave an IC50 of 3.46 µM. Compound `C/C(=N\NC(=S)Nc1cccc(C(F)(F)F)c1)c1ccccn1` has an IC50 of 11.7 µM. `C/C(=N\Nc1ccccn1)c1ccccn1` showed an IC50 of 0.059 µM. In the case of `C(=N\Nc1ccccn1)/c1ccc2ccccc2n1`, the IC50 is reported as 0.43 µM. `O=[N+]([O-])c1ccc(O)c(/C=N/Nc2nc3ccccc3s2)c1` gave an IC50 of 1.99 µM. `COc1ccc(NC(=S)N/N=C/c2cccc(C)n2)cc1` showed an IC50 of 4.22 µM.

Same assay, conditions: Homo sapiens, MES-SA/Dx5, 72 h; read-out: pIC50 (converted)
For `COc1ccc(O)c(/C=N/Nc2nc3ccccc3s2)c1`, the IC50 was 9.33 µM. For `C/C(=N\NC(=S)Nc1ccccc1C(F)(F)F)c1ccccn1`, the IC50 was 0.141 µM. `C/C(=N\NC(=S)Nc1ccc(C)cc1)c1ccccc1O` showed an IC50 of 4.37 µM. Work on `C/C(=N\NC(=S)Nc1cccc(C(F)(F)F)c1)c1ccccn1` yielded an IC50 of 11.7 µM. In the case of `C/C(=N\Nc1ccccn1)c1ccccn1`, the IC50 is reported as 0.0589 µM. In the case of `C(=N\Nc1ccccn1)/c1ccc2ccccc2n1`, the IC50 is reported as 0.427 µM. Work on `O=[N+]([O-])c1ccc(O)c(/C=N/Nc2nc3ccccc3s2)c1` yielded an IC50 of 1.86 µM. `COc1ccc(NC(=S)N/N=C/c2cccc(C)n2)cc1` gave an IC50 of 4.17 µM.
